Results collected from several papers.
Each line is one published result; the experiments were not run side by side.
Flap endonuclease 1: Flap endonuclease 1 (Homo sapiens, UniProt P39748)
CHRM2: Muscarinic acetylcholine receptor M2 (CHRM2, Homo sapiens, UniProt P08172)
KRAS G12D: GTPase KRas (KRAS, Homo sapiens, UniProt P01116, G12D)
CDK4: Cyclin-dependent kinase 4 (CDK4, Homo sapiens, UniProt P11802)
Chymotrypsinogen A: Chymotrypsinogen A (Bos taurus, UniProt P00766)

| SMILES | target | effect on | mode | technique | notes | IC50 [µM] |
| --- | --- | --- | --- | --- | --- | --- |
| O=C(O)c1cc[c]([Sb](=[O])([OH])[OH])cc1[N+](=O)[O-] | Flap endonuclease 1 | enzyme activity | inhibitor | fluorescence | with preincubation | 1.2 |
| COc1cc(C(=O)N2CC[C@@H](O)[C@@H](N)C2)cc2nc(-c3cc4ccccc4n3CC3CC3)n(C)c12 | CHRM2 | calcium signal | antagonist | fluorescence | – | > 15.8 |
| [O]=[Sb]([OH])([OH])[c]1ccccc1 | Flap endonuclease 1 | enzyme activity | inhibitor | – | with preincubation | 130 |
| CN1CCC(=C2c3ccccc3CCc3cccnc32)CC1 | CHRM2 | calcium signal | antagonist | – | – | 0.08 |
| O=C1O[C@H]2[C@@H]3OC(=O)c4cc(O)c(O)c(O)c4-c4c(O)c(O)c5oc(=O)c6c(c(O)c(O)c7oc(=O)c4c5c76)-c4c(cc(O)c(O)c4O)C(=O)OC[C@H]3OC(O)[C@@H]2OC(=O)c2cc(O)c(O)c(O)c2-c2c1cc(O)c(O)c2O (mixture of isomers) | Genome polyprotein, protease (Hepatitis C virus genotype 1b, UniProt Q9WMX2) | enzyme activity | inhibitor | fluorescence | – | < 0.1 |
| CC[C@H](C)[C@@H]1NC(=O)[C@H](Cc2ccc(-c3ccccc3)cc2)NC(=O)[C@H](CC(C)C)NC(=O)[C@@H]2CCCN2C(=O)[C@@H](NC(=O)[C@H](CCCNC(=N)N)NC(=O)[C@H](CCCNC(=N)N)NC(C)=O)CSSC[C@@H](C(=O)N[C@@H](CCCNC(=N)N)C(=O)N[C@@H](CCCNC(=N)N)C(N)=O)NC(=O)[C@H](C(C)C)NC(=O)[C@@H]2CC[C@H](c3ccccc3)N2C(=O)[C@H](CC(=O)O)NC(=O)[C@H](Cc2ccc(O)cc2)NC(=O)[C@H](CO)NC1=O | KRAS G12D | enzyme activity | inhibitor | TR-FRET | – | 0.094 |
| CCOC(=O)[C@H]1Cc2c(cc([N+](=O)[O-])cc2[N+](=O)[O-])[C@@H](O)[C@@]12C(=O)Nc1ccc(C)cc12 | CDK4 | cell-free assay | inhibitor | TR-FRET | – | 0.91 |
| CC(C)C[C@H](NC(=O)[C@H](Cc1ccccc1)NC(=O)c1cnccn1)B(O)O | Chymotrypsinogen A | enzyme activity | inhibitor | – | – | > 33 |
| CC(C)C[C@H](NC(=O)[C@H](Cc1ccccc1)NC(=O)[C@H](Cc1ccc(O)cc1)NC(=O)CNC(=O)[C@H](CCCCN)NC(=O)[C@H](CO)NC(=O)[C@H](CCC(N)=O)NC(=O)CNC(=O)[C@@H](NC(=O)[C@H](CO)NC(=O)[C@@H]1CCCN1C(=O)[C@H](CO)NC(=O)[C@H](CCC(N)=O)NC(=O)[C@H](Cc1ccc(O)cc1)NC(=O)[C@H](CCC(=O)O)NC(=O)[C@H](C)NC(=O)[C@H](CCCCN)NC(=O)[C@@H](N)Cc1ccccc1)C(C)C)C(=O)N[C@@H](Cc1ccccc1)C(=O)N[C@@H](CCCNC(=N)N)C(=O)N1CCC[C@H]1C(=O)N[C@@H](CCCNC(=N)N)C(=O)N[C@@H](CC(N)=O)C(N)=O | Neuromedin-U receptor 1 (Mus musculus, UniProt O55040) | ligand displacement | – | radioligand | cell membranes | 3e-05 |
| CCOC(=O)[C@H]1Cc2c(cc([N+](=O)[O-])cc2[N+](=O)[O-])[C@@H](O)[C@@]12C(=O)Nc1ccc(Br)cc12 | CDK4 | cell-free assay | inhibitor | TR-FRET | – | 0.32 |
| O=C1C(=O)N(Cc2cc3ccccc3s2)c2ccc(I)cc21 | Chymotrypsinogen A | enzyme activity | inhibitor | – | – | 1000 |
| O=c1oc(-c2cccc(F)c2)ns1 | Chymotrypsinogen A | enzyme activity | inhibitor | – | – | 2.67 |
| O=C(Nc1cc[c]([Sb](=[O])([OH])[OH])cc1)c1ccccc1 | Flap endonuclease 1 | enzyme activity | inhibitor | fluorescence | with preincubation | 18 |
| CCOC(=O)[C@H]1Cc2c(cc([N+](=O)[O-])cc2[N+](=O)[O-])[C@@H](O)[C@@]12C(=O)Nc1cc(Br)ccc12 | CDK4 | cell-free assay | inhibitor | TR-FRET | – | 1.1 |
| COc1cccc(-c2nsc(=O)o2)c1 | Chymotrypsinogen A | enzyme activity | inhibitor | – | – | 2.19 |
| CCOC(=O)[C@H]1Cc2c(cc([N+](=O)[O-])cc2[N+](=O)[O-])[C@H](O)[C@]12C(=O)Nc1ccc(Cl)cc12 | CDK4 | cell-free assay | inhibitor | TR-FRET | – | 3.9 |
| CC[C@H](C)[C@@H]1NC(=O)[C@H](Cc2ccc(-c3ccccc3)cc2)NC(=O)[C@H](CC(C)C)NC(=O)[C@@H]2CCCN2C(=O)[C@@H](NC(=O)[C@H](CCCNC(=N)N)NC(=O)[C@H](CCCNC(=N)N)NC(C)=O)CSSC[C@@H](C(=O)N[C@@H](CCCNC(=N)N)C(=O)N[C@@H](CCCNC(=N)N)C(N)=O)NC(=O)[C@H](Cc2ccc(Cl)cc2)NC(=O)[C@@H]2C[C@@H](OCC(=O)O)CN2C(=O)[C@H](CC(=O)O)NC(=O)[C@H](Cc2ccc(O)cc2)NC(=O)[C@H](CO)NC1=O | KRAS G12D | enzyme activity | inhibitor | TR-FRET | – | 0.033 |
| c1ccc(-c2c[nH]c3ncnc(N4CCOCC4)c23)cc1 | Serine/threonine-protein kinase 3 (STK3, Homo sapiens, UniProt Q13188) | enzyme activity | inhibitor | ADP detection | – | 0.127 |
| CCOC(=O)CCCc1cc[c]([Sb](=[O])([OH])[OH])cc1 | Flap endonuclease 1 | enzyme activity | inhibitor | fluorescence | with preincubation | 1.7 |
| CC[C@@H](C)[C@H]1NC(=O)[C@H](Cc2ccc(-c3ccccc3)cc2)NC(=O)[C@H](CC(C)C)NC(=O)[C@@H]2[C@@H](c3ccccc3)CCN2C(=O)[C@H](NC(=O)[C@@H](CCCNC(=N)N)NC(=O)[C@@H](CCCNC(=N)N)NC(C)=O)CSCSC[C@@H](C(=O)N[C@H](CCCNC(=N)N)C(=O)N[C@H](CCCNC(=N)N)C(N)=O)NC(=O)[C@H](C(C)C)NC(=O)[C@@H]2CCCN2C(=O)[C@H](CC(=O)O)NC(=O)[C@H](Cc2ccc(O)cc2)NC(=O)[C@@](C)(CO)NC1=O | KRAS G12D | enzyme activity | inhibitor | TR-FRET | – | > 11.1 |
| CCOC(=O)[C@H]1Cc2c(cc([N+](=O)[O-])cc2[N+](=O)[O-])[C@@H](O)[C@@]12C(=O)Nc1c(F)cccc12 | CDK4 | cell-free assay | inhibitor | TR-FRET | – | 0.99 |
| C[N+](C)(C)CC#CCOC(=O)Nc1cccc(Cl)c1 | CHRM2 | ligand displacement | – | radioligand | – | 330 |
